Measured values: ChEMBL document CHEMBL1132552, “Synthesis, characterization, and structure-activity relationships of amidine-substituted (bis)benzylidene-cycloketone olefin isomers as potent and selective factor Xa inhibitors” (J Med Chem, 1999)

Legend:
[1] = target: Prothrombin (Homo sapiens, UniProt P00734); assay: In vitro inhibition of human thrombin(FIIa).
Procedure, shortened: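 Medium: 150 mM NaCl, 2.5 mM CaCl₂, 50 mM Tris-HCl pH 7.5, 0.1% PEG 6000. Microplate reader readings at room temperature (~23 °C), light excluded, varying inhibitor concentrations. Competitive Ki derived; assays in duplicate.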

[2] = target: T1, Serine protease 1 (Bos taurus, UniProt P00760); assay: In vitro inhibition of bovine trypsin(Trp).
T1 sequence (P00760 whole entry): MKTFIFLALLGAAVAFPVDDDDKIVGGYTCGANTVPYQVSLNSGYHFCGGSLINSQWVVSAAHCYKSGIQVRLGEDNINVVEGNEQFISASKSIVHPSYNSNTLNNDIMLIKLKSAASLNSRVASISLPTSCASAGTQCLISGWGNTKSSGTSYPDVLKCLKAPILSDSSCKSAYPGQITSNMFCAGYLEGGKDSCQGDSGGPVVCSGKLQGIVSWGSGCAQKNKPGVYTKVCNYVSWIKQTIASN
Procedure, shortened: (§1)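 Buffer was 150 mM NaCl, 2.5 mM CaCl₂, 50 mM Tris-HCl pH 7.5, 0.1% PEG 6000. Read in a microplate reader at ~23 °C in the dark across varying inhibitor concentrations. Ki from competitive treatment; duplicate runs.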

[3] = target: Coagulation factor X (Homo sapiens, UniProt P00742); assay: In vitro inhibition of human coagulation factor Xa (Xa) in a purified enzyme system.
Chain of Coagulation factor X (P00742 41-179 limits assumed): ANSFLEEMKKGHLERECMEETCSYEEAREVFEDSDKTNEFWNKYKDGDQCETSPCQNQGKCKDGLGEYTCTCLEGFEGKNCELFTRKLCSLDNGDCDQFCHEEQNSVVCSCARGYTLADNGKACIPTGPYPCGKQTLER
Chain of Coagulation factor X (P00742 235-488 limits assumed): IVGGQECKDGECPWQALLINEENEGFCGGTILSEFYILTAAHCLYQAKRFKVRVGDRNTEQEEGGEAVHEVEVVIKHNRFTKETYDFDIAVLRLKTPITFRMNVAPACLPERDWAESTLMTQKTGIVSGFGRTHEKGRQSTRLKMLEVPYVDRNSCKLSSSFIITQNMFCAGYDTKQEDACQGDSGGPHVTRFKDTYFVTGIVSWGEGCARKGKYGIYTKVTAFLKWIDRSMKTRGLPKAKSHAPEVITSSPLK
Procedure, shortened: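 Buffer: 150 mM NaCl, 2.5 mM CaCl₂, 50 mM Tris-HCl pH 7.5, 0.1% PEG 6000. For very tight binding, enzyme was lowered to 0.1 nM, or data at 0.3 and 1 nM enzyme were fitted to a modified Morrison equation.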

[4] = target: T1, Serine protease 1; assay: In vitro inhibition of bovine trypsin (Trp).; procedure, shortened: as §1

SMILES | Ki [1] | Ki [2] | Ki [3] | Ki [4]
N=C(N)c1ccc(/C=C2\CC(c3ccccc3)C/C(=C\c3ccc(C(=N)N)cc3)C2=O)cc1 (stereo not drawn) | 630 nM | 56 nM | 3300 nM | –
N=C(N)c1ccc(/C=C2/CC/C(=C\c3ccc(C(=N)N)cc3)C2=O)cc1 | 19200 nM | 730 nM | 230 nM | –
NC(=O)c1ccc(/C=C2/CCCC/C(=C/c3ccc(C(N)=O)cc3)C2=O)cc1 | 2900 nM | > 5000 nM | > 5000 nM | –
N=C(N)c1ccc(/C=C2/CCC/C(=C/c3ccc(C(=N)N)cc3)C2=O)cc1 | 810 nM | 440 nM | 18 nM | –
N=C(N)c1ccc(/C=C2\CCC/C(=C\c3ccc(C(=N)N)cc3)C2=O)cc1 | – | 170 nM | – | –
N=C(N)c1ccc(/C=C2\CCCCC/C(=C\c3ccc(C(=N)N)cc3)C2=O)cc1 | 2100 nM | 310 nM | 1800 nM | –
N=C(N)c1ccc(/C=C2\CCCCCCC/C(=C\c3ccc(C(=N)N)cc3)C2=O)cc1 | 730 nM | 3000 nM | 960 nM | –
N=C(N)c1ccc(/C=C2\CCCC/C(=C\c3ccc(C(N)=O)cc3)C2=O)cc1 | > 500 nM | > 500 nM | > 500 nM | –
N=C(N)c1ccc(/C=C2/CC(c3ccccc3)C/C(=C\c3ccc(C(=N)N)cc3)C2=O)cc1 (stereo not drawn) | 325 nM | 160 nM | 395 nM | –
CN(C)C(=N)c1ccc(/C=C2/CCCC/C(=C\c3ccc(C(=N)N(C)C)cc3)C2=O)cc1 | > 5000 nM | > 5000 nM | > 5000 nM | –
N=C(N)c1ccc(/C=C2/CCCCCC/C(=C/c3ccc(C(=N)N)cc3)C2=O)cc1 | 290 nM | 190 nM | 2.8 nM | –
N=C(N)c1ccc(/C=C2\CC/C(=C\c3ccc(C(=N)N)cc3)C2=O)cc1 | 2200 nM | 590 nM | 4600 nM | –
N=C(N)c1ccc(/C=C2/CCC/C(=C\c3ccc(C(=N)N)cc3)C2=O)cc1 | 120 nM | 260 nM | – | –
NC(=O)c1ccc(/C=C2/CCCC/C(=C\c3ccc(C(N)=O)cc3)C2=O)cc1 | – | – | > 5000 nM | –
CN(C)C(=N)c1ccc(/C=C2\CCCC/C(=C\c3ccc(C(=N)N(C)C)cc3)C2=O)cc1 | > 5000 nM | – | > 5000 nM | > 5000 nM
COC(=O)C1C/C(=C/c2ccc(C(=N)N)cc2)C(=O)/C(=C\c2ccc(C(=N)N)cc2)C1 (stereo not drawn) | 1100 nM | 100 nM | 4.8 nM | –
N=C(N)c1ccc(/C=C2/CC(C(=O)O)C/C(=C/c3ccc(C(=N)N)cc3)C2=O)cc1 (stereo not drawn) | > 50000 nM | 430 nM | 6.9 nM | –
COC(=O)C1C/C(=C/c2ccc(C(=N)N)cc2)C(=O)/C(=C/c2ccc(C(=N)N)cc2)C1 (stereo not drawn) | 600 nM | 224 nM | > 500 nM | –
N=C(N)c1ccc(/C=C2\CCCC/C(=C/c3ccc(C(N)=O)cc3)C2=O)cc1 | 350 nM | 500 nM | 1850 nM | –
CN(C)C(=N)c1ccc(/C=C2/CCCC/C(=C\c3ccc(C(=N)N)cc3)C2=O)cc1 | 120 nM | 15 nM | 52 nM | –

SMILES | Ki [1] | Ki [2] | Ki [3] | Ki [4]
C/N=C(\N)c1ccc(/C=C2/CCCC/C(=C/c3ccc(C(=N)N)cc3)C2=O)cc1 | 1600 nM | 30 nM | 12 nM | –
CCOC(=O)N1C/C(=C/c2ccc(C(=N)N)cc2)C(=O)/C(=C/c2ccc(C(=N)N)cc2)C1 | 630 nM | 61 nM | 225 nM | –
CN(C)C(=N)c1ccc(/C=C2\CCCC/C(=C\c3ccc(C(=N)N)cc3)C2=O)cc1 | 3700 nM | 500 nM | 350 nM | –
C/N=C(\N)c1ccc(/C=C2\CCCC/C(=C\c3ccc(C(=N)N)cc3)C2=O)cc1 | – | 840 nM | – | –
CCOC(=O)N1C/C(=C/c2ccc(C(=N)N)cc2)C(=O)/C(=C\c2ccc(C(=N)N)cc2)C1 | 380 nM | 20 nM | 2.5 nM | –
N=C(N)c1ccc(/C=C2\CC(C(=O)O)C/C(=C\c3ccc(C(=N)N)cc3)C2=O)cc1 (stereo not drawn) | 21500 nM | 880 nM | 24400 nM | –
COC(=O)C1C/C(=C\c2ccc(C(=N)N)cc2)C(=O)/C(=C/c2ccc(C(=N)N)cc2)C1 (stereo not drawn) | 4400 nM | 72 nM | > 5000 nM | –
CCOC(=O)N1C/C(=C\c2ccc(C(=N)N)cc2)C(=O)/C(=C/c2ccc(C(=N)N)cc2)C1 | 3300 nM | 125 nM | > 5000 nM | –
N=C(N)c1ccc(/C=C2/CCCCCCC/C(=C/c3ccc(C(=N)N)cc3)C2=O)cc1 | – | 2200 nM | – | –
CN(C)C(=N)c1ccc(/C=C2/CCCC/C(=C/c3ccc(C(=N)N)cc3)C2=O)cc1 | – | 90 nM | – | –
C/N=C(/N)c1ccc(/C=C2/CCCC/C(=C\c3ccc(C(=N)N)cc3)C2=O)cc1 | 360 nM | 155 nM | 500 nM | –
N=C(N)c1ccc(/C=C2/CCCCCCC/C(=C\c3ccc(C(=N)N)cc3)C2=O)cc1 | 150 nM | 2100 nM | – | –
CN(C)C(=N)c1ccc(/C=C2/CCCC/C(=C/c3ccc(C(=N)N(C)C)cc3)C2=O)cc1 | > 5000 nM | > 5000 nM | 1600 nM | –
N=C(N)c1ccc(/C=C2/CCCCCC/C(=C\c3ccc(C(=N)N)cc3)C2=O)cc1 | – | 340 nM | 320 nM | –
N=C(N)c1ccc(/C=C2/CC(c3ccccc3)C/C(=C/c3ccc(C(=N)N)cc3)C2=O)cc1 (stereo not drawn) | 1700 nM | 100 nM | 5.2 nM | –
N=C(N)c1ccc(/C=C2/CCCC/C(=C/c3ccc(C(N)=O)cc3)C2=O)cc1 | 110 nM | 690 nM | 50 nM | –
N=C(N)c1ccc(/C=C2/CCCCC/C(=C/c3ccc(C(=N)N)cc3)C2=O)cc1 | 300 nM | 100 nM | 4.6 nM | –
N=C(N)c1ccc(/C=C2\CCCCCC/C(=C\c3ccc(C(=N)N)cc3)C2=O)cc1 | 3700 nM | 1500 nM | 390 nM | –
N=C(N)c1ccc(/C=C2/CCCCC/C(=C\c3ccc(C(=N)N)cc3)C2=O)cc1 | – | 30 nM | 130 nM | –
